Results reported in ChEMBL document CHEMBL1152649, “Synthesis, cytotoxicity and human telomerase inhibition activities of a series of 1,2-heteroannelated anthraquinones and anthra[1,2-d]imidazole-6,11-dione homologues” (2009).

What was measured:
Assay type in all cases: functional
LOX IMVI = test: Growth inhibition of human LOXIMVI cells
In short: (§1)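 NCI 60 cancer cell line screen run per the Developmental Therapeutics Program protocol. Dose–response curves were plotted against log10 drug concentration for each cell line within its subpanel, and mean graph midpoint values were calculated.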

RXF 393 [1] = test: Antiproliferative activity against human RXF393 cells assessed as cell growth at 10 uM; settings: read-out: Activity
In short: (§2)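 NCI 60 cell line panel, single-dose screen (10^-5 M) run by the developmental therapeutics program protocol. Results are given as growth percent of treated cells relative to untreated control cells for each line.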

HT-29 = test: Growth inhibition of human HT-29 cells; in short: as §1
UO-31 = test: Growth inhibition of human UO31 cells
In short: (§3)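 Assayed in the NCI 60 human cancer cell line panel under the Developmental Therapeutics Program protocol. For each line, dose–response curves were plotted against log10 drug concentration. In the one-dose screen at 10^-5 M, growth was given as percent of untreated control cells, and mean graph midpoint values were averaged.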

M14 = test: Growth inhibition of human M14 cells; in short: as §1
MDA-MB-435 = test: Growth inhibition of human MDA-MB-435 cells; in short: as §1
SK-MEL-2 = test: Growth inhibition of human SK-MEL-2 cells; in short: as §3
BT-549 = test: Growth inhibition of human BT549 cells; in short: as §1
SW-620 = test: Growth inhibition of human SW620 cells; in short: as §3
IGROV-1 [2] = test: Antiproliferative activity against human IGROV1 cells assessed as cell growth at 10 uM; settings: read-out: Activity; in short: as §2
RXF 393 [3] = test: Growth inhibition of human RXF393 cells; in short: as §3
SNB-75 = test: Growth inhibition of human SNB75 cells; in short: as §3
SK-MEL-5 = test: Growth inhibition of human SK-MEL-5 cells; in short: as §3
[4] = Growth inhibition of human […] cells; in short: as §3
T47D = test: Growth inhibition of human T47D cells; in short: as §3
TK-10 = test: Growth inhibition of human TK10 cells; in short: as §3
HL-60(TB) = test: Growth inhibition of human HL-60(TB) cells
In short: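 NCI 60-cell-line panel run under the Developmental Therapeutics Program protocol. Dose-response curves are plotted against log10 drug concentration for each cell line within its subpanel, and GI50 is read from these curves.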

CCRF-CEM = test: Growth inhibition of human CCRF-CEM cells; in short: as §1
DU-145 = test: Growth inhibition of human DU145 cells; in short: as §1
NCI-H23 = test: Growth inhibition of human NCI-H23 cells; in short: as §1
HCC 2998 = test: Growth inhibition of human HCC2998 cells; in short: as §1
NCI/ADR-RES = test: Growth inhibition of human NCI/ADR-RES cells; in short: as §1
PC-3 = test: Growth inhibition of human PC3 cells; in short: as §3
HOP-62 = test: Growth inhibition of human HOP62 cells; in short: as §1
KM12 = test: Growth inhibition of human KM12 cells; in short: as §1
786-0 = test: Growth inhibition of human 786-0 cells; in short: as §1
Malme-3M = test: Growth inhibition of human MALME-3M cells; in short: as §1
HCT-116 = test: Growth inhibition of human HCT116 cells; in short: as §1
NCI-H322M = test: Growth inhibition of human NCI-H322M cells; in short: as §1
NCI-H460 = test: Growth inhibition of human NCI-H460 cells; in short: as §1
ACHN = test: Growth inhibition of human ACHN cells; in short: as §1
CAKI-1 = test: Growth inhibition of human Caki1 cells; in short: as §1
IGROV-1 [5] = test: Growth inhibition of human IGROV1 cells; in short: as §1
EKVX = test: Growth inhibition of human EKVX cells; in short: as §1
OVCAR-4 = test: Growth inhibition of human OVCAR4 cells; in short: as §1
SF-539 = test: Growth inhibition of human SF539 cells; in short: as §3
[6] = read-out: LC50 (the source's name)

`O=C1c2ccccc2C(=O)c2c1ccc1nsnc21` gave a GI50 (LOX IMVI) of 0.82 µM, a TGI (LOX IMVI) of 2.13 µM and a CC50 (LOX IMVI; [6]) of 4.86 µM. For the same molecule, the growth at 10 µM (RXF 393 [1]) was 20.1%, the GI50 (HT-29) was 13.4 µM and the TGI (HT-29) was 50.4 µM. For the same molecule, the CC50 (HT-29; [6]) was over 100 µM, the GI50 (UO-31) was 1.62 µM and the TGI (UO-31) was 3.12 µM. The CC50 (UO-31; [6]) was 6.01 µM, the GI50 (M14) was 2.15 µM and the TGI (M14) was 4.85 µM. The CC50 (M14; [6]) was over 100 µM, the GI50 (MDA-MB-435) was 1.91 µM and the TGI (MDA-MB-435) was 3.31 µM. For the same molecule, the CC50 (MDA-MB-435; [6]) was 5.76 µM, the GI50 (SK-MEL-2) was 1.68 µM and the TGI (SK-MEL-2) was 4.22 µM. The CC50 (SK-MEL-2; [6]) was 22.5 µM, the GI50 (BT-549) was 1.63 µM and the LC50 (BT-549) was 6.01 µM. The TGI (BT-549) was 3.13 µM, the GI50 (SW-620) was 1.79 µM and the TGI (SW-620) was 3.5 µM. For the same molecule, the CC50 (SW-620; [6]) was 6.84 µM, the growth at 10 µM (IGROV-1 [2]) was -88.3% and the GI50 (RXF 393 [3]) was 1.75 µM. For the same molecule, the TGI (RXF 393 [3]) was 4.4 µM, the CC50 (RXF 393 [3]; [6]) was 14.6 µM and the GI50 (SNB-75) was 2.03 µM. It also gave a TGI (SNB-75) of 5.2 µM, a CC50 (SNB-75; [6]) of 18.6 µM and a GI50 (SK-MEL-5) of 1.58 µM. The TGI (SK-MEL-5) was 2.92 µM, the CC50 (SK-MEL-5; [6]) was 5.41 µM and the GI50 [4] was 1.18 µM. For the same molecule, the TGI [4] was 3.46 µM, the CC50 [4, 6] was over 100 µM and the GI50 (T47D) was 1.39 µM. The LC50 (T47D) was 8.27 µM, the TGI (T47D) was 3.39 µM and the GI50 (TK-10) was 2.85 µM. It also gave a TGI (TK-10) of 10.9 µM, a CC50 (TK-10; [6]) of 50.4 µM and a GI50 (HL-60(TB)) of 0.16 µM. It also gave a TGI (HL-60(TB)) of 0.4 µM, a CC50 (HL-60(TB); [6]) of 0.99 µM and a GI50 (CCRF-CEM) of 1.08 µM. It also gave a TGI (CCRF-CEM) of 4.1 µM, a CC50 (CCRF-CEM; [6]) of over 100 µM and a GI50 (DU-145) of 1.67 µM. For the same molecule, the TGI (DU-145) was 3.24 µM, the CC50 (DU-145; [6]) was 6.27 µM and the GI50 (NCI-H23) was 1.44 µM. The TGI (NCI-H23) was 6.04 µM, the CC50 (NCI-H23; [6]) was over 100 µM and the GI50 (HCC 2998) was 16.4 µM. For the same molecule, the TGI (HCC 2998) was 33.1 µM, the CC50 (HCC 2998; [6]) was 66.6 µM and the GI50 (NCI/ADR-RES) was 1.86 µM. The TGI (NCI/ADR-RES) was 12.6 µM, the CC50 (NCI/ADR-RES; [6]) was over 100 µM and the GI50 (PC-3) was 3.23 µM. The TGI (PC-3) was over 100 µM, the CC50 (PC-3; [6]) was over 100 µM and the GI50 (HOP-62) was 1.28 µM. The TGI (HOP-62) was 3.31 µM, the CC50 (HOP-62; [6]) was 8.53 µM and the GI50 (KM12) was 1.96 µM. The TGI (KM12) was 5.54 µM, the CC50 (KM12; [6]) was 59.7 µM and the GI50 (786-0) was 6.17 µM. The TGI (786-0) was 19.3 µM, the CC50 (786-0; [6]) was 50.4 µM and the GI50 (Malme-3M) was 1.66 µM. For the same molecule, the TGI (Malme-3M) was 3.15 µM, the CC50 (Malme-3M; [6]) was 5.96 µM and the GI50 (HCT-116) was 1.93 µM. For the same molecule, the TGI (HCT-116) was 5.4 µM, the CC50 (HCT-116; [6]) was over 100 µM and the GI50 (NCI-H322M) was 17.4 µM. For the same molecule, the TGI (NCI-H322M) was 47.8 µM, the CC50 (NCI-H322M; [6]) was over 100 µM and the GI50 (NCI-H460) was 3.27 µM. It also gave a TGI (NCI-H460) of 14.3 µM, a CC50 (NCI-H460; [6]) of 47.3 µM and a GI50 (ACHN) of 1.46 µM. For the same molecule, the TGI (ACHN) was 2.77 µM, the CC50 (ACHN; [6]) was 5.27 µM and the GI50 (CAKI-1) was 1.61 µM. For the same molecule, the TGI (CAKI-1) was 2.96 µM, the CC50 (CAKI-1; [6]) was 5.44 µM and the GI50 (IGROV-1 [5]) was 1.36 µM. The TGI (IGROV-1 [5]) was 2.94 µM, the CC50 (IGROV-1 [5]; [6]) was 6.35 µM and the GI50 (EKVX) was 1.55 µM. The TGI (EKVX) was 3.45 µM, the CC50 (EKVX; [6]) was 7.66 µM and the GI50 (OVCAR-4) was 0.65 µM. It also gave a TGI (OVCAR-4) of 2.17 µM, a CC50 (OVCAR-4; [6]) of 5.57 µM and a GI50 (SF-539) of 1.46 µM. It also gave a TGI (SF-539) of 2.94 µM and a CC50 (SF-539; [6]) of 5.91 µM.
With `CC1(C)Nc2ccc3c(c2N1)C(=O)c1ccccc1C3=O` the growth at 10 µM (RXF 393 [1]) was 85.1% and the growth at 10 µM (IGROV-1 [2]) was -2.8%.
